The subject of series [1] is NRK. Put plainly: Concentration to inhibit growth of normal rat kidney epithelial cells (NRK cells) after 72 hr exposure. Format: functional, cell-based. An outline of the steps: (§1)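 Cells precultured 24 h in DMEM with 10% fetal calf serum, then exposed to drug for 72 h. Viability read by MTT assay. IC50 taken as concentration giving 50% growth inhibition relative to control cultures.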

The target of series [2] is Proto-oncogene tyrosine-protein kinase Src (Rattus norvegicus, UniProt Q9WUD9). Description: Inhibition of v-Src tyrosine kinase autophosphorylation in SR3Y1 cells after 15 hr exposure. The class given is cell-based. An outline of the steps:
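SR-3Y1 cells exposed to drug 15 h, lysed on ice 20 min in Tris pH 7.5 RIPA-type buffer with protease inhibitors and 1 mM vanadate. Equal-protein lysates run on SDS-PAGE, blotted with anti-phosphotyrosine antibody, HRP secondary, ECL detection. IC50 = concentration halving tyrosine phosphorylation.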

The test system of series [3] is 3Y1 cell line. Put plainly: Concentration to inhibit growth of normal rat fibroblast cells (3Y1-B cells) after 72 h exposure. The settings on record: 3Y1, 72 h. Format: functional, cell-based. An outline of the steps: as §1
Series [4] can be described thus: Concentration to inhibit growth of v-src-transformed cells (SR-3Y1 cells) after 72 h exposure. Format: functional. The settings on record: Rattus norvegicus, SR3Y1, 72 h. Summed up:
as §1

Series [5] is described as follows: Concentration to inhibit growth of normal rat K-ras-transformed cells (KNRK 5.2 cells) after 72 hr exposure. The class given is functional. Summed up: as §1
In series [6] the test system is Mus musculus. Description: In vivo antitumor activity against BALB mice transplanted with human tumor (A431) Xenograft Model at a dose of 50 mg/kg by administering intravenously for 5 days and Mortality is calculated. The class given is functional. As to conditions: route intravenous. An outline of the steps:
(§2)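 Adult BALB/c nu/nu mice (n = 5) inoculated sc in the flank with human tumor cells: MX-1 on day -14, A431 on day -18. Drug dissolved in cremophor EL/N,N-dimethylacetamide/physiological saline (7.5:5:87.5) and given iv once daily on days 0-4. Animals monitored for lethal toxicity and body weight loss.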

Series [7] can be described thus: Inhibition of K-ras-induced MAPK phosphorylation in KNRK5.2 cells after 40h exposure at 0.2 uM. The class given is functional. The settings on record: Rattus norvegicus. Summed up:
(§3)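 KNRK5.2 cells exposed to 0.2 µM drug for 40 h, then lysed. Equal-protein lysates Western blotted in duplicate for Raf-1 (rabbit polyclonal), phospho-MAPK (phosphospecific antibody) and total Erk2 (monoclonal). Read-out is % inhibition of phospho-Erk2 formation or % Raf-1 depletion.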

The subject of series [8] is Mus musculus. Description: In vivo antitumor activity against BALB mice transplanted with human tumor (MX-1) using Xenograft Model at a dose of 50 mg/kg by administering intravenously for 5 days and T/C value was calculated on 11th day. The class given is functional. As to conditions: route intravenous. An outline of the steps:
(§4)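 Adult BALB/c nu/nu mice (n = 5), tumor cells inoculated sc in the flank (MX-1 day -14, A431 day -18). Drug in cremophor EL/N,N-dimethylacetamide/saline (7.5:5:87.5), given iv daily days 0-4. Tumor volume = length × width²/2. T/C = mean V/V0 of treated over control. Mann–Whitney U test.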

Series [9] deals with Mus musculus. Put plainly: In vivo antitumor activity against BALB mice transplanted with human tumor (MX-1) Xenograft Model at a dose of 25 mg/kg by administering intravenously for 5 days and Mortality is calculated. The class given is functional. The settings on record: route intravenous. Summed up:
as §2

The species named for series [10] is Mus musculus. Description: Dose required to produce lethal toxicity was determined. Format: organism-based. The settings on record: in vivo. An outline of the steps: as §2
A short description of series [11]: Percent depletion of Raf-1 protein expression after 40h exposure at 0.2 uM in KNRK5.2 cells. The class given is functional, cell-based. The settings on record: Rattus norvegicus. An outline of the steps:
as §3

In series [12] the test system is Mus musculus. Put plainly: In vivo antitumor activity against BALB mice transplanted with human tumor (MX-1) Xenograft Model at a dose of 50 mg/kg by administering intravenously for 5 days and Mortality is calculated. Format: functional. The settings on record: route intravenous. An outline of the steps: as §2
The subject of series [13] is Mus musculus. Description: In vivo antitumor activity against BALB mice transplanted with human tumor (MX1) Xenograft Model at a dose of 25 mg/kg by administering intravenously for 5 days and T/C value was calculated on 11th day. The settings on record: route intravenous. Format: functional. An outline of the steps: as §4
In series [14] the test system is Mus musculus. Put plainly: In vivo antitumor activity against BALB mice transplanted with human tumor (A431) Xenograft Model at a dose of 25 mg/kg by administering intravenously for 5 days and T/C value was calculated on 7th day. Format: functional. As to conditions: dose 50 mg/kg; route intravenous; in the assay text read “50 mg/kg” for “25 mg/kg”. Summed up:
as §4

In series [15] the test system is Mus musculus. Description: In vivo antitumor activity against BALB mice transplanted with human tumor (MX-1) using Xenograft Model at a dose of 100 mg/kg by administering intravenously for 5 days and T/C value is calculated on 14th day. The class given is functional. As to conditions: route intravenous.
Series [16] relates to Mus musculus. Put plainly: In vivo antitumor activity against BALB mice transplanted with human tumor (MX-1) using Xenograft Model at a dose of 100 mg/kg by administering intravenously for 5 days and mortality is calculated. The class given is functional. As to conditions: route intravenous. Summed up:
as §2

As a reminder, the IC50 is the concentration that inhibits the measured activity by half. A higher IC50 goes with a need for much substance. By inhibition is commonly meant the share of the control response that was lost under treatment. The low end stands for little suppression, the high end for strong suppression.

Each structure is given as a SMILES string.

For `C[C@@H]1C[C@H]2O[C@@H]2\C=C/C=C/C(=N\OCC(=O)N2CCCC2)Cc2c(Cl)c(O)cc(O)c2C(=O)O1`, the IC50 is 34 nM in [1]; 70 nM in series [2]; 55 nM in series [3]; 20 nM in series [4]; 39 nM in series [5].

Turning to `C[C@@H]1C[C@H]2O[C@@H]2\C=C/C=C/C(=N\OCC(=O)N2CCCCC2)Cc2c(Cl)c(O)cc(O)c2C(=O)O1`, the Mortality in series [6], in series [9] and in [12] was 0 throughout. The IC50 in [1] is 18 nM; in series [2] it was 25 nM; in series [3], 8.3 nM; in series [4], 6.1 nM; in series [5] it was 14 nM. In series [7], this compound showed an inhibition at 0.2 µM of 95%. In addition, the figures for the T/C min in series [8], in [13] and in series [14] were 0.17, 0.54 and 0.44, respectively. In addition, the Lethal toxicity in series [10] was 100 mg/kg. Moreover, the Depletion in series [11] came out at 74%.

`CCN(CC)c1ccc(NC(=O)CO\N=C2/C=C/C=C\[C@H]3O[C@@H]3C[C@@H](C)OC(=O)c3c(O)cc(O)c(Cl)c3C2)cc1`: the IC50 in series [1] was 520 nM; in series [2], less than 10 nM; in series [3] it was 490 nM; in [4], 100 nM; in [5], 240 nM.

For `C[C@@H]1C[C@H]2O[C@@H]2/C=C\C=C\C(=O)Cc2c(Cl)c(O)cc(O)c2C(=O)O1` [RADICICOL], the IC50 was 290 nM in [1]; 180 nM in series [2]; 700 nM in [3]; 59 nM in series [4]; 110 nM in series [5].

Take `C[C@@H]1C[C@H]2O[C@@H]2\C=C/C=C/C(=N\O)Cc2c(Cl)c(O)cc(O)c2C(=O)O1`: the IC50 worked out at 80 nM in series [1]; 56 nM in [2]; 90 nM in [3]; 26 nM in [4]; 39 nM in series [5]. In addition, at 0.2 µM the inhibition in [7] was 81%. The T/C min in [15] is 0.49. In addition, the Mortality in [16] is reported as 0. This compound came in with a Depletion in series [11] of 29%.

Regarding `C[C@@H]1C[C@H]2O[C@@H]2\C=C/C=C/C(=N\OCC(=O)NCCO)Cc2c(Cl)c(O)cc(O)c2C(=O)O1`, the IC50 was greater than 3000 nM in series [1]; greater than 1000 nM in series [2]; 2800 nM in series [3]; 1500 nM in series [4]; 2200 nM in series [5].

Turning to `C[C@@H]1C[C@H]2O[C@@H]2\C=C/C=C/C(=N\OCC(=O)NC2CCCC2)Cc2c(Cl)c(O)cc(O)c2C(=O)O1`, the IC50 in [1] stood at 41 nM; in series [2], 14 nM; in series [3] it was 41 nM; in series [4], 9.8 nM; in series [5] it was 45 nM.

On to `CCOCCNC(=O)CO\N=C1/C=C/C=C\[C@H]2O[C@@H]2C[C@@H](C)OC(=O)c2c(O)cc(O)c(Cl)c2C1`, for which the IC50 in series [1] is 260 nM; in series [2], greater than 1000 nM; in [3], 390 nM; in series [4], 93 nM; in series [5], 230 nM.

For `C[C@@H]1C[C@H]2O[C@@H]2\C=C/C=C/C(=N\OCC(=O)N2CCOCC2)Cc2c(Cl)c(O)cc(O)c2C(=O)O1`, the IC50 is 340 nM in series [1]; 140 nM in series [2]; 310 nM in [3]; 130 nM in [4]; 340 nM in [5].

Take `C[C@@H]1C[C@H]2O[C@@H]2\C=C/C=C/C(=N\OCC(=O)NCc2cccnc2)Cc2c(Cl)c(O)cc(O)c2C(=O)O1`: the IC50 in series [1] is 510 nM; in series [2] it was greater than 1000 nM; in series [3] it was 670 nM; in series [4], 290 nM; in series [5], 480 nM.

As to `C[C@@H]1C[C@H]2O[C@@H]2\C=C/C=C/C(=N\OCC(=O)N2CCCCCC2)Cc2c(Cl)c(O)cc(O)c2C(=O)O1`, the IC50 in [1] is 7.3 nM; in series [2], 67 nM; in series [3] it was less than 4.1 nM; in series [4] it was less than 4.1 nM; in series [5] it was 6.4 nM.
